Measured values pooled from the literature.
Compare with care: the assays were run in different laboratories.
PIK3CA C420R: Phosphatidylinositol 4,5-bisphosphate 3-kinase catalytic subunit alpha isoform (PIK3CA, Homo sapiens, UniProt P42336, C420R)
PIK3CA E542K: Phosphatidylinositol 4,5-bisphosphate 3-kinase catalytic subunit alpha isoform (PIK3CA, Homo sapiens, UniProt P42336, E542K)
PIK3CA H1047Y: Phosphatidylinositol 4,5-bisphosphate 3-kinase catalytic subunit alpha isoform (PIK3CA, Homo sapiens, UniProt P42336, H1047Y)
PIK3CA Q546K: Phosphatidylinositol 4,5-bisphosphate 3-kinase catalytic subunit alpha isoform (PIK3CA, Homo sapiens, UniProt P42336, Q546K)
PIK3CA H1047L: Phosphatidylinositol 4,5-bisphosphate 3-kinase catalytic subunit alpha isoform (PIK3CA, Homo sapiens, UniProt P42336, H1047L)
PIK3CA E545A: Phosphatidylinositol 4,5-bisphosphate 3-kinase catalytic subunit alpha isoform (PIK3CA, Homo sapiens, UniProt P42336, E545A)
PIK3CA M1043I: Phosphatidylinositol 4,5-bisphosphate 3-kinase catalytic subunit alpha isoform (PIK3CA, Homo sapiens, UniProt P42336, M1043I)
PIK3CA E545K: Phosphatidylinositol 4,5-bisphosphate 3-kinase catalytic subunit alpha isoform (PIK3CA, Homo sapiens, UniProt P42336, E545K)

| SMILES | target | read-out | method | tested at | remaining binding |
| --- | --- | --- | --- | --- | --- |
| C[C@@H](c1ccc(-n2cnc3c(N)ncnc32)cc1)N1CCc2nn(C)c(Cc3ccccc3)c2C1=O | PIK3CA C420R | binding | competition with immobilised ligand | 0.1 µM | 98% |
| CC(C)CC(=O)N1CCc2nc(-c3ccc(Br)cc3)nc(N(C)Cc3ccccc3)c2C1 | PIK3CA E542K | cell-free assay | competition with immobilised ligand | 0.1 µM | 100% |
| O=C(c1ccc(Nc2nccc(-c3cc4ccccc4s3)n2)cc1)N1CCC(N2CCCC2)CC1 | PIK3CA E542K | binding | competition with immobilised ligand | 1 µM | 99% |
| COc1cnc(Nc2cccc(S(N)(=O)=O)c2)nc1N1CCN(c2ccccc2)C(=O)C1 | PIK3CA H1047Y | binding | competition with immobilised ligand | 1 µM | 81% |
| CN(CCCC(F)(F)F)c1nccc(-c2cnn3ncccc23)n1 | PIK3CA Q546K | binding |  | 1 µM | 69% |
| O=C(NCC1CCOCC1)c1n[nH]cc1NC(=O)c1c(F)cccc1F | PIK3CA H1047L | binding | competition with immobilised ligand | 1 µM | 74% |
| Cc1cc(NC(=O)c2cccc(S(F)(F)(F)(F)F)c2)cc(-n2ccn3nc(-c4cccnc4)cc23)c1 | PIK3CA C420R | cell-free assay | competition with immobilised ligand | 1 µM | 97.1% |
| O=C(Nc1c[nH]nc1C(=O)NC1CCNCC1)c1cc(F)cc(F)c1 | PIK3CA E542K | binding | competition with immobilised ligand | 1 µM | 88% |
| Cc1cc(C)c(-n2ccn3nc(-c4cccnc4)cc23)cc1NC(=O)c1cc(C#N)cc(S(F)(F)(F)(F)F)c1 | PIK3CA H1047Y | cell-free assay | competition with immobilised ligand | 0.1 µM | 76.2% |
| O=C(NCCCN1CCOCC1)c1ccc(Nc2ncc(Cl)c(-c3ccc(Cl)s3)n2)cc1 | PIK3CA Q546K | binding | competition with immobilised ligand | 1 µM | 100% |
| CN1CCN(c2ccc(Nc3nccc(-c4ccccc4)n3)cc2C(F)(F)F)CC1 | PIK3CA E545A | binding |  | 10 µM | 100% |
| CN(C)c1ncc(F)c(-c2cnn3ncccc23)n1 | PIK3CA Q546K | binding |  | 1 µM | 86% |
| O=C(NCCCN1CCOCC1)c1ccc(Nc2nccc(-c3cc4ccccc4s3)n2)cc1 | Phosphatidylinositol 4,5-bisphosphate 3-kinase catalytic subunit alpha isoform (PIK3CA, Homo sapiens, UniProt P42336) | binding | competition with immobilised ligand | 1 µM | 93% |
| FC(F)(F)c1ccc2c(c1)nc(-c1cccnc1)n2C1CC1 | PIK3CA M1043I | cell-free assay | competition with immobilised ligand | 1 µM | 100% |
| C[C@H]1CCN(c2nccc(-c3cnn4ncccc34)n2)C1 | PIK3CA M1043I | binding |  | 1 µM | 100% |
| C=CC(=O)N1CCC(C(=O)NCC(=O)N2CCN(c3nc(-c4cnc(N)nc4C(F)F)nc(N4CCOCC4)n3)CC2)CC1 | PIK3CA M1043I | binding | competition with immobilised ligand | 1 µM | 0% |
| O=C(c1ccc(Nc2ncc(Cl)c(-c3cc4ccccc4s3)n2)cc1)N1CCC(N2CCCC2)CC1 | PIK3CA M1043I | binding | competition with immobilised ligand | 1 µM | 62% |

| SMILES | target | read-out | method | tested at | remaining binding |
| --- | --- | --- | --- | --- | --- |
| COc1ncc2cc3ccccc3nc2c1C#N | PIK3CA H1047L | cell-free assay | competition with immobilised ligand | 5 µM | 98% |
| O=C(c1ccc(Nc2ncc(Cl)c(-c3ccc(Cl)s3)n2)cc1)N1CCC(N2CCCC2)CC1 | PIK3CA H1047Y | binding | competition with immobilised ligand | 1 µM | 100% |
| CC1CCCN1c1nccc(-c2cnn3ncccc23)n1 (stereo not drawn) | PIK3CA Q546K | binding |  | 1 µM | 42% |
| CN1CCN(c2ccc(Nc3nccc(-c4cccc([N+](=O)[O-])c4)n3)cc2C(F)(F)F)CC1 | PIK3CA E545K | binding |  | 10 µM | 36% |
| CCN1CCN(Cc2ccc(C(=O)Nc3ccc(C)c(Oc4ccc5c(c4)CC(=O)N5)c3)cc2C(F)(F)F)CC1 | PIK3CA E545K | binding | competition with immobilised ligand | 1 µM | 93% |
| Nc1ncc2c(n1)-c1c([nH]c3ccc(C#CC4CC4)cc13)CCCC2 | PIK3CA E545K | binding | competition with immobilised ligand | 1 µM | 100% |
| c1cncc(-c2cccc(Nc3nccc(NC4CCCCC4)n3)c2)c1 | PIK3CA Q546K | binding | competition with immobilised ligand | 10 µM | 100% |
| CNC(=O)[C@@H]1CC[C@@H](n2c(-c3ccc4cnccc4c3)nc3ccc(C(=O)NCc4cccc(C(N)=O)c4)cc32)C1 | PIK3CA M1043I | binding | competition with immobilised ligand | 1 µM | 79% |
| CC(=O)C1=C(C)N(c2cccc(C(F)(F)F)c2)C(=O)N[C@@H]1c1ccc(C#N)nc1 | PIK3CA H1047L | cell-free assay | competition with immobilised ligand | 1 µM | 69% |
| Cc1cnc(Nc2ccc(C(=O)N3CCC(N4CCCC4)CC3)cc2)nc1-c1cc2ccccc2s1 | PIK3CA E545A | binding | competition with immobilised ligand | 1 µM | 77% |
| O=C(O)c1cc(-c2ccc(C3CCNCC3)cc2)c2ccc(-c3ccc(C(F)(F)F)cc3)cc2c1 | PIK3CA M1043I | cell-free assay | competition with immobilised ligand | 1 µM | 100% |
| c1cnn2ncc(-c3ccnc(N4CCC45COC5)n3)c2c1 | PIK3CA H1047L | binding |  | 1 µM | 62% |
| C[C@H](NC(=O)c1cnc2n1[C@](C)(Cc1ccc(C#N)cc1)C(=O)N2c1cc(Cl)c(F)c(Cl)c1)C(=O)NC1(c2ccccn2)CC1 | PIK3CA H1047L | cell-free assay | competition with immobilised ligand | 1 µM | 81% |
| COc1cnc(Nc2cccc(S(N)(=O)=O)c2)nc1N1CCN(c2ccccc2)CC1 | PIK3CA H1047L | binding | competition with immobilised ligand | 1 µM | 81% |
| Cc1c[nH]c2nccc(Oc3c(F)cc(Nc4cc(Cl)nc(N)n4)cc3F)c12 | PIK3CA E545A | cell-free assay | competition with immobilised ligand | 0.1 µM | 88% |
| N[C@H]1CCN(c2nccc(-c3cnn4ncccc34)n2)C1 | PIK3CA E542K | binding |  | 1 µM | 83% |
